VLA-4 inh = inhibition in a human VLA-4 binding assay; P13612; VLA-4 expressing cells, ligand binding flow cytometry; inhibition, % (about 7 µM as worked out from the volumes in the protocol); 0.2% of 330,000 active; AID 2557; in the data active = inhibition above about 50%
Exocytosis inh = blocks lytic granule exocytosis; inhibition, % at 10 µM; TALL-104 LAMP-1 surface exposure, flow cytometry; cells stimulated with thapsigargin and PMA; 0.66% of 360,000 active; AID 651702;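 active = inhibition above about 55%, limit read from the data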
FGF22 binding = FGF22 (human) thermal shift binding. Q9HCT0. recombinant FGF22 thermal shift, SYPRO orange fluorescence; percent of sucrose octasulfate shift, DMSO zero. activity (Tm shift, normalised), % at 9.99 µM. 1.5% of 340,000 active. AID 651658;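 active = mean Tm shift, scaled 0 neutral to 100 positive control, at about 1.3% or above, every replicate too, limit read from the data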
MT1-MMP act inh = blocks activation of human MT1-MMP. P50281. HT1080 RFP-PRO-GFP cells, GFP/RFP ratio fluorescence, overnight; percent of plate control window, DMSO zero. GFP/RFP ratio change, % at 20 µM. 0.061% of 360,000 active;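 active = GFP/RFP ratio change of at least 30% with cell ATP level not reduced by more than half and red fluorescence within 50% of control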
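Test system: HT1080 RFP-PRO-GFP cells; Benchmarks: DMSO and RFP-L50D-GFP cell wells; Timing: cells overnight before dosing, compound overnight, 37 °C, 5% CO2; Compound: one 20 µM compound dose with 1% DMSO; Read-out: GFP/RFP fluorescence ratio.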
DAGLB inhibitor = diacylglycerol lipase beta (human) inhibition; AID 504411; 0.059% of 340,000 active; inhibition, % at 5.17 µM; HEK293T DAGLB membrane lysate, EnzChek fluorogenic substrate; Q8NCG7; in the data active = inhibition above about 34%;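 also: 0% = enzyme with vehicle and 100% = wells lacking enzyme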
ABCB6 inh 2 = human ABCB6 transporter inhibition. Q9NP58. K562-ABCB6 porphyrin accumulation, flow cytometry, 1 h; active compounds read low. fluorescence ratio to DMSO, % at 10 µM. 0.19% of 360,000 active. AID 602162;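 active = fluorescence ratio to DMSO below 75%, the collection mean minus 3 SD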;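 also: signal is porphyrin accumulated inside mitochondria; 100% equals median channel fluorescence of DMSO control wells; lower ratio means ABCB6 inhibition with less porphyrin fluorescence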
The depositor's hits bear a star; · = no result given. Rows were chosen to be rich in hits. Some 2% of all compounds tested hit in one or more screens of this group.

SMILES	VLA-4 inh	Exocytosis inh	FGF22 binding	MT1-MMP act inh	DAGLB inhibitor	ABCB6 inh 2
CN(C)C(=O)c1cn(-c2ccccc2)nc1-c1cc2ccccc2oc1=O	9.6	-0.5	·	3.2	-2.0	100.0
CC(=O)N1CCN(C(=O)c2cc(S(=O)(=O)Nc3ccc(S(C)(=O)=O)cc3)ccc2Cl)CC1	1.8	3.9	43.6*	3.8	-1.4	105.0
O=C1COc2ccc(-c3n[nH]c(=O)c4ccccc34)cc2N1	-6.9	-2.6	43.2*	-7.6	0.5	95.0
CC(C)NC(=O)N[C@H]1CC[C@H](CC(=O)O)O[C@H]1CO	·	·	0.6	·	·	·
CC(C(=O)NC1C(=O)N2C(C(=O)O)=C(CSc3nnnn3C)CSC12)n1cc(Cl)cn1 (centres undefined)	-10.2	-6.3	43.3*	-7.6	-2.6	95.0
CNC[C@H]1OCCCC[C@@H](C)Oc2ccc(NC(=O)Nc3ccccc3)cc2C(=O)N([C@@H](C)CO)C[C@@H]1C	·	·	-1.0	·	·	·
CC1=NOC(=O)/C1=C\c1ccc(-c2ccccc2Br)o1	·	92.4*	0.5	-20.8	22.8	99.0
COc1ccc(Cl)cc1S(=O)(=O)N1CCCC1=O	-8.8	2.5	42.9*	0.6	-0.8	102.0
C[C@H]1CN([C@@H](C)CO)S(=O)(=O)c2ccc(C#Cc3ccncc3)cc2O[C@H]1CN(C)C(=O)C1CCOCC1	·	·	-0.1	·	·	·
CO[C@@H]1CN(C)C(=O)c2cc(NC(=O)Nc3ccccc3F)ccc2OC[C@@H](C)N(CC2CC2)C[C@H]1C	·	·	0.0	·	·	·
NS(=O)(=O)c1ccc(NC(=O)COC(=O)C2CCCCC2)cc1	-1.9	-5.5	43.5*	·	-1.9	99.0
C[C@H](CO)N1C[C@H](C)[C@@H](CN(C)C(=O)c2ccccn2)Oc2ncc(Br)cc2C1=O	·	·	0.1	·	·	·
O=C(Nc1ccc(Cl)cc1)C(Cl)C(=O)c1ccccc1 (centres undefined)	17.0	96.1*	0.0	-5.1	0.3	98.0
Cc1ccccc1NC(=O)/C=C/c1cccs1	10.6	-5.5	43.1*	-0.5	-0.9	99.0
COc1cc2c(c(OC)c1OC)CC(c1ccccc1)=C(c1ccccc1)CC2NC(=O)C(F)(F)F (centres undefined)	·	·	0.2	·	·	·
CCN1[C@H](C(=O)N(C)C)[C@@H](CO)[C@@H]2Cn3c(ccc(-c4cccc(C(=O)N(C)C)c4)c3=O)[C@@H]21	·	·	0.3	·	·	·
COc1ccc([N+](=O)[O-])cc1/C=N/NC(=O)Cc1ccccc1	-2.8	-1.9	43.8*	0.2	2.9	100.0
O=C(NC[C@@H]1N[C@@H](CO)[C@@H]1c1ccccc1)C1CC1	·	·	0.2	·	·	·
O=C(N/N=C/c1ccncc1)c1cc2ccccc2cc1O	6.0	29.0	0.0	3.3	0.7	104.0
CCN(CC)C(=O)C1CCCN(c2ccccc2[N+](=O)[O-])C1 (centres undefined)	4.7	-1.4	43.0*	5.0	1.1	103.0
Cn1cccc1C(=O)NC(=O)COC(=O)c1ccc(O)cc1	-6.6	-7.7	·	-1.3	0.5	92.0
C[C@H]1CN([C@@H](C)CO)C(=O)c2cccc(NC(=O)C3CCOCC3)c2O[C@H]1CN(C)S(=O)(=O)c1ccc(F)cc1	·	·	-0.1	·	·	·
CC(=O)Oc1ccc2oc(=O)c3c(c2c1)CCCN3C(=O)CN1CCOCC1	7.6	6.3	42.9*	0.2	-0.4	97.0
CN1CCN(C(=S)NC(=O)/C=C/c2ccccc2Cl)CC1	-1.8	-0.8	42.9*	4.8	1.4	113.0
COc1ccc(Cc2noc(CN3CCN(Cc4cccc(Cl)c4)CC3)n2)cc1OC	7.1	-2.8	43.7*	1.2	0.1	90.0
S=c1[nH]nc(COc2ccccc2)n1/N=C/c1ccncc1	1.1	6.9	43.1*	0.2	-2.3	104.0
N=c1n(CC(=O)c2ccc([N+](=O)[O-])cc2)c2ccccc2n1Cc1ccccc1	5.9	76.5*	·	-25.0	-1.8	105.0
COC(=O)c1c(NC(=O)Cc2ccccc2)sc(C)c1C	-0.5	-5.3	·	-2.4	-7.3	91.0

Screening results deposited in PubChem BioAssay by several laboratories.
